For 18 molecules, IC50, CC50 and selectivity ratio results are on record in ChEMBL document CHEMBL4715752, “Synthesis and anti-leishmanial evaluation of 1-phenyl-2,3,4,9-tetrahydro-1H-β-carboline derivatives against Leishmania infantum” (Eur J Med Chem, 2016).

In brackets after ≈: the same amount, converted by molar mass.

The subject of data set [1] is Leishmania infantum. Nature of the data set: Antileishmanial activity against Leishmania infantum BCN150 promastigotes expressing IFP1.4 assessed as inhibition of parasite growth by measuring the infrared fluorescence incubated for 48 hrs. The data set is classed as functional, organism-based. The settings on record: BCN150, 48 h. The method in brief:
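Transgenic infrared-fluorescent L. infantum BCN150 promastigotes in 96-well plates. 200 µL culture per well at 1 × 10^6 with graded compound concentrations (1, 10, 100). Incubated 48 h at 26 °C, then promastigote growth assessed.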

The subject of data set [2] is Leishmania infantum. As to the kind of experiment: Antileishmanial activity against Leishmania infantum BCN150 amastigotes expressing IFP1.4 infected in BALB/c mouse splenocytes incubated for 72 hrs by infrared fluorescence imaging analysis. The data set is classed as functional, organism-based. The conditions noted are these: BCN150, Splenocyte. The method in brief:
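Spleens from female BALB/c mice infected intraperitoneally. Splenocytes washed 3x in PBS and seeded in 384-well plates in RPMI, 20% FCS, 1 mM pyruvate, vitamins, 10 mM HEPES, penicillin/streptomycin. Wells set by fixed IR fluorescence per well, not by cell count. Compounds at various concentrations for 72 h. Fluorescence read at 700 nm on an infrared imager.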

A short description of data set [3]: Cytotoxicity against mouse splenocytes by alamar blue assay. It is filed as cell-based, Splenocyte.
Data set [4] in a line: Selectivity index, ratio of CC50 for mouse splenocytes to IC50 for Leishmania infantum BCN150 amastigotes expressing IFP1.4 infected in BALB/c mouse splenocytes. The data set is classed as toxicity, cell-based. The conditions noted are these: read-out: Ratio CC50/IC50.
Data set [5] in a line: Selectivity index, ratio of CC50 for mouse splenocytes to IC50 for Leishmania infantum BCN150 promastigotes expressing IFP1.4. It is filed as toxicity. The settings on record: read-out: Ratio CC50/IC50.
In data set [6] the test system is Leishmania infantum. As to the kind of experiment: Antileishmanial activity against late log phase promastigote stage of Leishmania infantum MHOM/FR/78/LEM75 assessed as inhibition of parasite growth incubated for 48 hrs by hemocytometer counting method. The data set is classed as functional, organism-based. The settings on record: MHOM/FR/78/LEM75, 48 h.

The term IC50 denotes the midpoint of a concentration-inhibition curve. As usually defined, the CC50 is the concentration that lowers cell viability or growth by half. Low values mean greater toxicity to the cells, high ones lower toxicity to the cells. With `O=C(CN1CCc2c([nH]c3ccccc23)C1c1ccccc1)Nc1cccc([N+](=O)[O-])c1` (configuration not stated), the IC50 is greater than 100 µM in the data set with Leishmania infantum [1] and 0.87 µM with Leishmania infantum [2]. The same molecule showed a CC50 in data set [3] greater than 200 µM. Besides, in data set [4], the selectivity ratio was greater than 230.
With `Cc1cccc(NC(=O)CN2CCc3c([nH]c4ccccc34)C2c2ccccc2)c1` (configuration not stated), the IC50 was 7.63 µM with Leishmania infantum [1] and 1.48 µM with Leishmania infantum [2]. The selectivity ratio is greater than 26.2 in data set [5] and greater than 135 in data set [4]. Also, in data set [3], the CC50 is greater than 200 µM.
The corresponding values for `COc1cccc(NC(=O)CN2CCc3c([nH]c4ccccc34)C2c2ccccc2)c1` (configuration not stated) are 14.6 µM, 1.23 µM, greater than 13.7, greater than 163 and greater than 200 µM.
The corresponding values for `Cc1ccccc1NC(=O)CN1CCc2c([nH]c3ccccc23)C1c1ccccc1` (configuration not stated) are 10.4 µM, 0.67 µM, greater than 19.2, greater than 298 and greater than 200 µM.
The corresponding values for `O=C(CN1CCc2c([nH]c3ccccc23)C1c1ccccc1)Nc1ccc([N+](=O)[O-])cc1` (configuration not stated) are 8.1 µM, 5.29 µM, greater than 24.7, greater than 37.8 and greater than 200 µM.
With `Cc1ccc(NC(=O)CN2CCc3c([nH]c4ccccc34)C2c2ccccc2)c(C)c1` (configuration not stated), the results for the IC50 in the data set on Leishmania infantum [1] and with Leishmania infantum [2] were 16.9 µM and 2.64 µM, respectively. Besides, the selectivity ratio in data set [5] is greater than 11.8; in data set [4], greater than 75.8. Also, the CC50 in data set [3] is greater than 200 µM.
The matching figures for `O=C(CN1CCc2c([nH]c3ccccc23)C1c1ccccc1)Nc1ccc(F)cc1` (configuration not stated): 15.1 µM, 4.16 µM, greater than 13.2, greater than 48.1 and greater than 200 µM.
With `COc1ccc(NC(=O)CN2CCc3c([nH]c4ccccc34)C2c2ccccc2)cc1` (configuration not stated), the IC50 was greater than 100 µM in the data set on Leishmania infantum [1] and 6.46 µM in the data set with Leishmania infantum [2]. In data set [3], this molecule yielded a CC50 greater than 200 µM. For the same molecule, the selectivity ratio in data set [4] is greater than 30.9.
For `O=C(CN1CCc2c([nH]c3ccccc23)C1c1ccccc1)Nc1cccc2ccccc12` (configuration not stated), the results for the IC50 with Leishmania infantum [1] and with Leishmania infantum [2] were greater than 100 µM and 2.25 µM, respectively. Also, in data set [3], the CC50 is greater than 200 µM. In data set [4], the selectivity ratio is greater than 88.9.
For `COc1ccccc1NC(=O)CN1CCc2c([nH]c3ccccc23)C1c1ccccc1` (configuration not stated), the values for the IC50 in the data set with Leishmania infantum [1] and in the data set on Leishmania infantum [2] were 1.99 µM and 5.35 µM, respectively. Further, the selectivity ratio in data set [5] is greater than 100; in data set [4], greater than 37.4. Further, the CC50 in data set [3] is greater than 200 µM.
The corresponding values for `O=C(CN1CCc2c([nH]c3ccccc23)C1c1ccccc1)Nc1ccccc1` (configuration not stated) are 12.4 µM, 1.68 µM, greater than 16.2, greater than 119 and greater than 200 µM.
The corresponding values for `O=C(CN1CCc2c([nH]c3ccccc23)C1c1ccccc1)Nc1ccc(Cl)cc1` (configuration not stated) are 15.1 µM, 3.75 µM, 9.64, 38.9 and 146 µM.
In the case of `O=C(CN1CCc2c([nH]c3ccccc23)C1c1ccccc1)Nc1cccc(C(F)(F)F)c1` (configuration not stated), the IC50 in the data set on Leishmania infantum [1] was 45.2 µM; with Leishmania infantum [2], 2.02 µM. The selectivity ratio is greater than 4.43 in data set [5] and greater than 99 in data set [4]. The molecule further showed a CC50 in data set [3] greater than 200 µM.
Turning to `C/C=C1\CCN2CCc3c([nH]c4ccccc34)[C@H]2[C@@H]1[C@@H](C(=O)OC)[C@H]1NCCc2c1[nH]c1ccccc21`, in the data set on Leishmania infantum [6], the IC50 came to 1.56 µg/mL (≈ 3.15 µM).
As to `O=C(CN1CCc2c([nH]c3ccccc23)C1c1ccccc1)Nc1cccc(Cl)c1` (configuration not stated), the IC50 in the data set with Leishmania infantum [1] is 6.68 µM; with Leishmania infantum [2], 1.51 µM. The selectivity ratio in data set [5] is greater than 29.9; in data set [4], greater than 132. The molecule further yielded a CC50 in data set [3] greater than 200 µM.
`O=C(CN1CCc2c([nH]c3ccccc23)C1c1ccccc1)Nc1ccccc1Cl` (configuration not stated): the half-maximal inhibitory concentration (IC50) in the data set with Leishmania infantum [1] is 20.7 µM; in the data set on Leishmania infantum [2] it was 1.05 µM. The selectivity ratio in data set [5] was greater than 9.67; in data set [4], greater than 190. In data set [3], this molecule yielded a CC50 greater than 200 µM.
The matching figures for `Cc1ccc(NC(=O)CN2CCc3c([nH]c4ccccc34)C2c2ccccc2)cc1` (configuration not stated): 19.2 µM, 6.31 µM, greater than 10.4, greater than 31.7 and greater than 200 µM.
In the data set with Leishmania infantum [2], `C[C@@H]1[C@H](O)[C@@H](C)/C=C/C=C/C=C/C=C/C=C/C=C/C=C/[C@H](O[C@@H]2O[C@H](C)[C@@H](O)[C@H](N)[C@@H]2O)C[C@@H]2O[C@](O)(C[C@@H](O)C[C@@H](O)[C@H](O)CC[C@@H](O)C[C@@H](O)CC(=O)O[C@H]1C)C[C@H](O)[C@H]2C(=O)O` [AMPHOTERICIN B] registered an IC50 of 0.32 µM. Also, the selectivity ratio in data set [5] was greater than 260; in data set [4] it was greater than 62.5. In data set [3], this molecule had a CC50 greater than 20 µM.
